From ChEMBL document CHEMBL3259649, “Design and synthesis of novel 2-(4-(2-(dimethylamino)ethyl)-4H-1,2,4-triazol-3-yl)pyridines as potential antitumor agents” (Eur J Med Chem, 2014) come the findings set out here.

Test [1] in a line: Cytotoxicity against human MKN45 cells after 72 hrs by MTT assay. The format is functional, cell-based. The settings on record: MKN-45, 72 h. The method in brief:
(§1)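 MTT assay: about 4 × 10³ cells per well in MEM with 10% FBS, grown 24 h at 37 °C under 5% CO₂, then exposed to compound for 72 h. MTT added to a final 5 µg/mL for 4 h at 37 °C. Three runs per cell line; IC50 is the mean of at least three determinations.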
In general terms: Formazan colour is commonly taken as a measure of viable cells.

Test [2] is described as follows: Cytotoxicity against human H460 cells after 72 hrs by MTT assay. The format is functional, cell-based. The settings on record: NCI-H460, 72 h. The method, boiled down: as §1
In a further test the test system is HT-29. Nature of the test: Cytotoxicity against human HT-29 cells after 72 hrs by MTT assay. The class given is functional, cell-based. To be noted: HT-29, 72 h. The method in brief:
as §1

The test system of the next test is A549. Nature of the test: Cytotoxicity against human A549 cells after 72 hrs by MTT assay. The settings on record: A549, 72 h. The format is functional, cell-based. The method, boiled down: (§2)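 MTT assay: about 4 × 10³ cells per well in MEM with 10% FBS, grown 24 h at 37 °C under 5% CO₂, then exposed to compound for 72 h. MTT added to a final 5 µg/mL for 4 h at 37 °C. Formazan dissolved in DMSO and absorbance read at 492 nm against 630 nm reference. Three runs per cell line; IC50 is the mean of at least three determinations.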

The nature of test [3]: Cytotoxicity against human U87MG cells after 72 hrs by MTT assay. The class given is functional, cell-based, U-87MG ATCC. The settings on record: U-87 MG. The method in brief: as §2
A further test deals with WI-38. Nature of the test: Cytotoxicity against human WI38 cells after 72 hrs by MTT assay. The format is cell-based. The settings on record: WI-38, 72 h. The method in brief: as §2

Each structure is given as a SMILES string. pIC50: −log10 of the molar value.

A word on the pIC50: it is −log10 of the IC50, conventionally taken in molar units. Read a low pIC50 as a large IC50. Regarding `CN(C)CCn1cnnc1-c1cc(Oc2ccc(NC(=O)N/N=C/c3ccc(O)c(F)c3)cc2F)ccn1`, the pIC50 in test [1] was 5.71; in test [2], 5.58; in the test with HT-29, 5.48; with A549 it was 4.87; in test [3], below 4.00.

Turning to `CN(C)CCn1cnnc1-c1cc(Oc2ccc(NC(=O)N/N=C/c3ccc(O)cc3)cc2F)ccn1`, the pIC50 was 6.09 in test [1]; 5.75 in test [2]; 5.72 with HT-29; 5.45 in the test with A549; 5.11 in test [3].

For `Cn1cnnc1-c1cc(Oc2ccc(NC(=O)N/N=C/c3ccccc3)cc2F)ccn1`, the pIC50 was 5.12 in test [1]; 4.80 in test [2]; 5.06 in the test on HT-29; 5.12 with A549; 4.44 in test [3].

Take `COc1cc(/C=N/NC(=O)Nc2ccc(Oc3ccnc(-c4nncn4CCN(C)C)c3)c(F)c2)cc(OC)c1OC`: the pIC50 was 5.54 in test [1]; 5.56 in test [2]; 5.44 in the test with HT-29; below 4.00 in the test on A549; 4.65 in test [3].

Take `COc1ccc(/C=N/NC(=O)Nc2ccc(Oc3ccnc(-c4nncn4CCN(C)C)c3)c(F)c2)cc1O`: the pIC50 in test [1] was 5.60; in test [2] it was 6.21; in the test with HT-29, 6.02; in the test with A549, below 4.00; in test [3], below 4.00.

On to `COc1ccc(OC)c(/C=N/NC(=O)Nc2ccc(Oc3ccnc(-c4nncn4CCN(C)C)c3)c(F)c2)c1`, for which the negative logarithm of the IC50 (pIC50) in test [1] was 5.82; in test [2] it was 5.53; with HT-29, 5.68; in the test with A549, 5.71; in test [3] it was 5.19.

On to `CN(C)CCn1cnnc1-c1cc(Oc2ccc(NC(=O)N/N=C/c3ccccc3)cc2F)ccn1`, for which the pIC50 was 5.56 in test [1]; 5.75 in test [2]; 5.95 in the test with HT-29; 5.73 in the test on A549; 5.65 in test [3].

`CN(C)CCn1cnnc1-c1cc(Oc2ccc(NC(=O)N/N=C/c3cc(Br)c(O)c(Br)c3)cc2F)ccn1`: the pIC50 in test [1] is 5.36; in test [2] it was 5.42; in the test with HT-29 it was 5.57; in the test on A549, below 4.00; in test [3] it was below 4.00.

Take `COc1ccc(/C=N/NC(=O)Nc2ccc(Oc3ccnc(-c4nncn4CCN(C)C)c3)c(F)c2)c(OC)c1OC`: the pIC50 in test [1] was 5.69; in test [2], 5.75; in the test with HT-29, 5.40; in the test with A549 it was 5.18; in test [3], 5.12.

Regarding `CN(C)CCn1cnnc1-c1cc(Oc2ccc(NC(=O)N/N=C/c3ccc(O)c(O)c3)cc2F)ccn1`, the pIC50 is 5.49 in test [1]; 5.71 in test [2]; 5.72 in the test on HT-29; below 4.00 in the test on A549; below 4.00 in test [3].

On to `CNC(=O)c1cc(Oc2ccc(NC(=O)Nc3ccc(Cl)c(C(F)(F)F)c3)cc2)ccn1` [SORAFENIB], for which the figures for the pIC50 (with A549; in test [3]; in the test with WI-38) were 5.72, 4.81 and 5.12, respectively.

With `CN(C)CCn1cnnc1-c1cc(Oc2ccc(NC(=O)N/N=C/c3cccc(O)c3)cc2F)ccn1`, the pIC50 is 5.86 in test [1]; 6.11 in test [2]; 6.48 in the test on HT-29; below 4.00 in the test on A549; below 4.00 in test [3].

Regarding `CN(C)CCn1cnnc1-c1cc(Oc2ccc(NC(=O)N/N=C/c3ccc(O)cc3O)cc2F)ccn1`, the pIC50 in test [1] was 5.54; in test [2], 4.95; in the test with HT-29, 4.28; with A549 it was 4.90; in test [3], 4.81.

Turning to `Cn1ncnc1-c1cc(Oc2ccc(NC(=O)N/N=C/c3ccccc3)cc2F)ccn1`, the pIC50 in test [1] was below 4.00; in test [2], 4.28; in the test with HT-29, 4.52; with A549 it was below 4.00; in test [3], below 4.00.
